Source: ChEMBL document CHEMBL1165943, “Design and synthesis of new anticancer pyrimidines with multiple-kinase inhibitory effect” (Bioorg Med Chem, 2010)
Activity calls are given as the source filed them. No cut-off for these calls is given here.

Experiments:
ACHN [1] = experiment: Growth inhibition of human ACHN cells after 48 hrs by sulforhodamine B assay; format: functional, cell-based
In short: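 Five-dose SRB assay. Cells in RPMI 1640 with 5% FBS and 2 mM L-glutamine were seeded at 5,000–40,000 cells/well, with a TCA-fixed time-zero plate (Tz) taken at 24 h. Compound stocks were in DMSO, serially diluted 10-fold or ½-log to five concentrations, and incubated 48 h at 37 °C. Plates were stained with SRB and read at 515 nm. IC₅₀ was taken where [(Ti−Tz)/(C−Tz)]×100 = 50.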

T47D [2] = experiment: Growth inhibition of human T47D cells after 48 hrs by sulforhodamine B assay; format: functional, cell-based
In short: (§1)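 Cells grown in RPMI 1640 with 5% FBS and 2 mM L-glutamine, seeded at 5,000–40,000 cells/well according to doubling time. After 24 h, time-zero plates are TCA-fixed. Five concentrations (10-fold or ½log dilutions, DMSO stocks) are applied for 48 h at 37 °C, 5% CO₂. Cells are TCA-fixed, SRB-stained and read at 515 nm. IC₅₀ is taken from [(Ti−Tz)/(C−Tz)]×100 = 50.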

SNB-75 [3] = experiment: Cytotoxicity against human SNB75 cells assessed as cell growth at 0.001 uM after 48 hrs by sulforhodamine B assay; format: functional; details: SNB-75, 48 h, read-out: Activity
ACHN [4] = experiment: Cytotoxicity against human ACHN cells assessed as cell growth at 0.001 uM after 48 hrs by sulforhodamine B assay; format: functional; details: read-out: Activity
In short: (§2)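 Cells grown in RPMI 1640 with 5% FBS and 2 mM L-glutamine, seeded at 5,000–40,000 cells/well by doubling time. Time-zero plates TCA-fixed after 24 h. Five concentrations (10-fold or half-log dilutions from DMSO stock) added; 48 h at 37 °C, 5% CO2. Cold TCA fixation (final 10%, 60 min, 4 °C), 0.4% SRB stain, dye solubilized in 10 mM trizma base, A515.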

T47D [5] = experiment: Cytotoxicity against human T47D cells assessed as cell growth at 0.001 uM after 48 hrs by sulforhodamine B assay; format: functional; details: read-out: Activity
T47D [6] = experiment: Cytotoxicity against human T47D cells assessed as cell growth at 0.01 uM after 48 hrs by sulforhodamine B assay; format: functional; details: read-out: Activity
HL-60(TB) = experiment: Cytotoxicity against human HL-60(TB) cells assessed as cell growth at 100 nM after 48 hrs by sulforhodamine B assay; format: functional; details: HL-60, 48 h, read-out: Activity
In short: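 Five-concentration HL-60(TB) test in RPMI 1640 with 5% FBS and 2 mM L-glutamine. Cells are plated at 5,000–40,000/well and a TCA-fixed time-zero plate is read at drug addition after 24 h. Drug is dissolved in DMSO and given as five 10-fold or ½log dilutions for 48 h at 37 °C, 5% CO2. Settled cells are fixed with TCA, stained with SRB and read at 515 nm.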

A549 = experiment: Cytotoxicity against human A549 cells assessed as cell growth at 100 nM after 48 hrs by sulforhodamine B assay; format: functional; details: A549, 48 h, read-out: Activity; in short: as §2
MDA-MB-435 [7] = experiment: Cytotoxicity against human MDA-MB-435 cells assessed as cell growth at 100 nM after 48 hrs by sulforhodamine B assay; format: functional; details: MDA-MB-435, 48 h, read-out: Activity
COLO 205 = experiment: Cytotoxicity against human COLO205 cells assessed as cell growth at 0.01 uM after 48 hrs by sulforhodamine B assay; format: functional; details: COLO 205, 48 h, read-out: Activity; in short: as §2
MDA-MB-435 [8] = experiment: Cytotoxicity against human MDA-MB-435 cells assessed as cell growth at 10 uM after 48 hrs by sulforhodamine B assay; format: functional; details: MDA-MB-435, 48 h, read-out: Activity
OVCAR-4 = experiment: Cytotoxicity against human OVCAR4 cells assessed as cell growth at 10 uM after 48 hrs by sulforhodamine B assay; format: functional; details: OVCAR-4, 48 h, read-out: Activity
A498 = experiment: Cytotoxicity against human A498 cells assessed as cell growth at 10 uM after 48 hrs by sulforhodamine B assay; format: functional; details: A498, 48 h, read-out: Activity; in short: as §2
UO-31 = experiment: Cytotoxicity against human UO31 cells assessed as cell growth at 10 uM after 48 hrs by sulforhodamine B assay; format: functional; details: UO-31, 48 h, read-out: Activity
HT-29 = experiment: Cytotoxicity against human HT-29 cells assessed as cell growth at 1 uM after 48 hrs by sulforhodamine B assay; format: functional; details: HT-29, 48 h, read-out: Activity
SNB-75 [9] = experiment: Cytotoxicity against human SNB75 cells assessed as cell growth at 1 uM after 48 hrs by sulforhodamine B assay; format: functional; details: SNB-75, 48 h, read-out: Activity
OVCAR-3 = experiment: Cytotoxicity against human OVCAR-3 cells assessed as cell growth at 0.01 uM after 48 hrs by sulforhodamine B assay; format: functional; details: OVCAR-3, 48 h, read-out: Activity
786-0 = experiment: Cytotoxicity against human 786-0 cells assessed as cell growth at 0.01 uM after 48 hrs by sulforhodamine B assay; format: functional; details: 786-0, 48 h, read-out: Activity; in short: as §2
SK-MEL-5 = experiment: Cytotoxicity against human SK-MEL-5 cells assessed as cell growth at 1 uM after 48 hrs by sulforhodamine B assay; format: functional; details: SK-MEL-5, 48 h, read-out: Activity
IGROV-1 = experiment: Cytotoxicity against human IGROV1 cells assessed as cell growth at 1 uM after 48 hrs by sulforhodamine B assay; format: functional; details: IGROV-1, 48 h, read-out: Activity
NCI/ADR-RES = experiment: Cytotoxicity against human NCI/ADR-RES cells assessed as cell growth at 1 uM after 48 hrs by sulforhodamine B assay; format: functional; details: read-out: Activity
DU-145 = experiment: Cytotoxicity against human DU145 cells assessed as cell growth at 1 uM after 48 hrs by sulforhodamine B assay; format: functional; details: DU-145, 48 h, read-out: Activity
NCI-H322M = experiment: Growth inhibition of human NCI-H322M cells after 48 hrs by sulforhodamine B assay; format: functional, cell-based; details: for CC50: read-out: LC50 (the source's name); in short: as §1
HCT-116 = experiment: Growth inhibition of human HCT116 cells after 48 hrs by sulforhodamine B assay; format: functional, cell-based; details: HCT-116, 48 h; for CC50: read-out: LC50 (the source's name); in short: as §1
Malme-3M = experiment: Growth inhibition of human MALME-3M cells after 48 hrs by sulforhodamine B assay; format: functional, cell-based; in short: as §1
M14 = experiment: Growth inhibition of human M14 cells after 48 hrs by sulforhodamine B assay; format: functional, cell-based; details: for CC50: read-out: LC50 (the source's name); in short: as §1
MDA-MB-435 [10] = experiment: Growth inhibition of human MDA-MB-435 cells after 48 hrs by sulforhodamine B assay; format: functional, cell-based; details: MDA-MB-435, 48 h; for CC50: read-out: LC50 (the source's name); in short: as §1

CC(=O)Nc1cccc(-c2ccc(-c3ccnc(NC(=O)Nc4cc(C(F)(F)F)cc(C(F)(F)F)c4)n3)cn2)c1.Cl
GI50 (ACHN [1]): 3.83 µM
IC50 (ACHN [1]): 3.83 µM
LC50 (50% lethal concentration) (ACHN [1]): 47.1 µM
TGI (ACHN [1]): 15.5 µM
GI50 (T47D [2]): 619 nM
IC50 (T47D [2]): 619 nM
LC50 (lethal concentration, 50% net cell kill) (T47D [2]): > 100 µM
TGI (T47D [2]): 8.43 µM
growth at 0.001 µM (SNB-75 [3]): 57%
growth at 0.001 µM (ACHN [4]): 101%
growth at 0.001 µM (T47D [5]): 89%
growth at 0.01 µM (T47D [6]): 80%
growth at 0.1 µM (HL-60(TB)): 80%
growth at 0.1 µM (A549): 58%
growth at 0.1 µM (MDA-MB-435 [7]): 89%
growth at 0.01 µM (COLO 205): 100%
growth at 10 µM (MDA-MB-435 [8]): -27%
growth at 10 µM (OVCAR-4): -87%
growth at 10 µM (A498): -77%
growth at 10 µM (UO-31): -75%
growth at 1 µM (HT-29): -6%
growth at 1 µM (SNB-75 [9]): 54%
growth at 0.01 µM (OVCAR-3): 105%
growth at 0.01 µM (786-0): 98%
growth at 1 µM (SK-MEL-5): 100%
growth at 1 µM (IGROV-1): -2%
growth at 1 µM (NCI/ADR-RES): 17%
growth at 1 µM (DU-145): 38%
GI50 (NCI-H322M): 2170 nM
IC50 (NCI-H322M): 2170 nM
TGI (NCI-H322M): 14.6 µM
CC50 (NCI-H322M): 68.8 µM
GI50 (HCT-116): 1600 nM
IC50 (HCT-116): 1600 nM
TGI (HCT-116): 4.71 µM
CC50 (HCT-116): 17.1 µM
LC50 (Malme-3M): inactive
GI50 (Malme-3M; Homo sapiens, Malme-3M, 48 h): 2010 nM
TGI (Malme-3M; Homo sapiens, Malme-3M, 48 h): 4.48 µM
IC50 (Malme-3M; Homo sapiens, Malme-3M, 48 h, read-out: IC50): 2010 nM
GI50 (M14; Homo sapiens, M14, 48 h): 1830 nM
TGI (M14; Homo sapiens, M14, 48 h): 3.76 µM
IC50 (M14; Homo sapiens, M14, 48 h, read-out: IC50): 1830 nM
CC50 (M14; Homo sapiens, M14, 48 h): 7.74 µM
GI50 (MDA-MB-435 [10]): 2310 nM
IC50 (MDA-MB-435 [10]): 2310 nM
TGI (MDA-MB-435 [10]): 6.8 µM
CC50 (MDA-MB-435 [10]): > 100 µM

CC(=O)c1ccccc1-c1ccc(-c2ccnc(NC(=O)Nc3cc(N4CCOCC4)cc(C(F)(F)F)c3)n2)cn1
GI50 (ACHN [1]): > 100 µM
IC50 (ACHN [1]): 6.89 µM
LC50 (50% lethal concentration) (ACHN [1]): > 100 µM
TGI (ACHN [1]): > 100 µM
GI50 (T47D [2]): > 100000 nM
IC50 (T47D [2]): > 100000 nM
LC50 (lethal concentration, 50% net cell kill) (T47D [2]): > 100 µM
TGI (T47D [2]): > 100 µM
growth at 0.001 µM (SNB-75 [3]): 88%
growth at 0.001 µM (ACHN [4]): 97%
growth at 0.001 µM (T47D [5]): 106%
growth at 0.01 µM (T47D [6]): 102%
growth at 0.1 µM (HL-60(TB)): 73%
growth at 0.1 µM (A549): 92%
growth at 0.1 µM (MDA-MB-435 [7]): 92%
growth at 0.01 µM (COLO 205): 114%
growth at 10 µM (MDA-MB-435 [8]): 91%
growth at 10 µM (OVCAR-4): 91%
growth at 10 µM (A498): 98%
growth at 10 µM (UO-31): 86%
growth at 1 µM (HT-29): 76%
growth at 1 µM (SNB-75 [9]): 36%
growth at 0.01 µM (OVCAR-3): 95%
growth at 0.01 µM (786-0): 100%
growth at 1 µM (SK-MEL-5): 33%
growth at 1 µM (IGROV-1): 40%
growth at 1 µM (NCI/ADR-RES): 50%
growth at 1 µM (DU-145): 19%
GI50 (NCI-H322M): > 100000 nM
IC50 (NCI-H322M): > 100000 nM
TGI (NCI-H322M): > 100 µM
CC50 (NCI-H322M): > 100 µM
GI50 (HCT-116): > 100000 nM
IC50 (HCT-116): > 100000 nM
TGI (HCT-116): > 100 µM
CC50 (HCT-116): > 100 µM
TGI (Malme-3M; Homo sapiens, Malme-3M, 48 h): > 100 µM
CC50 (Malme-3M; Homo sapiens, Malme-3M, 48 h, read-out: LC50 (the source's name)): > 100 µM
IC50 (Malme-3M; malme-3m): Not Active
TGI (M14; Homo sapiens, M14, 48 h): > 100 µM
CC50 (M14; Homo sapiens, M14, 48 h): > 100 µM
IC50 (M14; m14): Not Active
GI50 (MDA-MB-435 [10]): > 100000 nM
IC50 (MDA-MB-435 [10]): > 100000 nM
TGI (MDA-MB-435 [10]): > 100 µM
CC50 (MDA-MB-435 [10]): > 100 µM
